Published values gathered from unrelated publications.
Target: MAP kinase-activated protein kinase 2 (MAPKAPK2, Homo sapiens, UniProt P49137)

SMILES | observed | action | method | tested at | quantity | value
C1=C/COCc2cc(ccc2OCCN2CCCC2)Nc2nccc(n2)-c2cccc(c2)COC/1 | binding | – | – | 0.1 µM | remaining binding | 100%
COc1ccc2[nH]c3c4[nH]c5ccc(OC)cc5c4c4c(c3c2c1)C(=O)NC4=O | binding | – | – | 1 µM | remaining binding | 100%
C=CC(=O)N1CCC([C@@H]2CCNc3c(C(N)=O)c(-c4ccc(Oc5ccccc5)cc4)nn32)CC1 | enzyme activity | inhibitor | – | 1 µM | inhibition | 29%
CCCCC(=O)Nc1ccc(-c2ccc3ncn(CCC)c(=O)c3c2)cn1 | binding | – | competition with immobilised ligand | 0.5 µM | remaining binding | 100%
CN1CCN(C(=O)c2ccc(NC(=O)Nc3ccc(N(C)c4ccnc(Nc5ccc(CS(C)(=O)=O)cc5)n4)cc3)cc2)CC1 | binding | – | – | 1 µM | remaining binding | 100%
C=CC(=O)N1CCC[C@@H](n2nc(-c3ccc(Oc4ccccc4)cc3)c3c(N)ncnc32)C1 | enzyme activity | inhibitor | – | 1 µM | inhibition | 0%
N#Cc1ccc(NC(=O)Nc2ccccc2)cc1 | cell-free assay | – | competition with immobilised ligand | 25 µM | remaining binding | 65%
COc1ccc2oc(-c3ccc4nc(N)oc4c3)c/c(=N\c3ccccc3NC(=O)CCN)c2c1 | binding | – | – | 1 µM | remaining binding | 103%
C#Cc1cnc(Nc2ccnc(CO)c2)nc1Nc1ccccc1S(C)(=O)=NC#N (stereo not drawn) | cell-free assay | – | – | 1 µM | remaining signal | 100%
